Laboratory results from ChEMBL document CHEMBL1152541, “Staurosporine tethered peptide ligands that target cAMP-dependent protein kinase (PKA): optimization and selectivity profiling” (Bioorg Med Chem, 2009).
Each block holds one molecule with its values, some of them ahead of it. *1 amine or outer side, *2 acyl side, *3 side chain or, on linkers, in order; H or OH if unused. Where a SMILES comes first, the peptide text is derived from it. Bridges are numbered along the chain shown (N, C = ends). [ ]: non-standard residue; d: D form. The star is where a group is joined. Staurosporine = CO[C@@H]1[C@H](N(C)*)C[C@H]2O[C@]1(C)n1c3ccccc3c3c4c(c5c6ccccc6n2c5c31)C(=O)NC4; Suc = O=C(CCC(=O)[*:2])[*:1]; Dap = NC[C@H](N)C(=O)O; βAla = NCCC(=O)O

What was measured:
[1] = target: Mitogen-activated protein kinase 9 (Homo sapiens) (UniProt P45984); test: Binding affinity to human JNK2 at 500 nM by cell-based competition binding assay relative to control in presence of DTT
Summary of the method: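 Competition binding screen (Ambit) across a panel of 90 kinases, scoring test ligand displacement of each kinase's binding relative to control. The screen ran under reducing conditions with 7.5 mM DTT.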

[2] = target: Receptor tyrosine-protein kinase erbB-2 (Homo sapiens) (UniProt P04626); test: Binding affinity to human ERBB2 at 500 nM by cell-based competition binding assay relative to control in presence of DTT
Summary of the method: (§1)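 Commercial (Ambit) competitive kinase-binding panel of 90 kinases measured the binding profile. Run under reducing conditions of 7.5 mM DTT. Binding is expressed relative to control.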

[3] = system: Tyrosine-protein kinase ABL1 (Homo sapiens), P00519 [E255K]; test: Binding affinity to human ABL1 E255K mutant at 500 nM by cell-based competition binding assay relative to control in presence of DTT
Summary of the method: (§2)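 Kinase binding profiling ran on a commercial (Ambit) competitive binding screen against a panel of 90 kinases. The screen used reducing conditions with 7.5 mM DTT. To withstand the DTT, the bivalent ligand was tested as its amide isostere, with the disulfide replaced. A staurosporine derivative carrying a 3 β-alanine linker was run as the reference compound.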

[4] = target: T1, Bone morphogenetic protein receptor type-2 (Homo sapiens) (UniProt Q13873); test: Binding affinity to human BMPR2 at 500 nM by cell-based competition binding assay relative to control in presence of DTT; summary of the method: as §2
T1 sequence (whole entry): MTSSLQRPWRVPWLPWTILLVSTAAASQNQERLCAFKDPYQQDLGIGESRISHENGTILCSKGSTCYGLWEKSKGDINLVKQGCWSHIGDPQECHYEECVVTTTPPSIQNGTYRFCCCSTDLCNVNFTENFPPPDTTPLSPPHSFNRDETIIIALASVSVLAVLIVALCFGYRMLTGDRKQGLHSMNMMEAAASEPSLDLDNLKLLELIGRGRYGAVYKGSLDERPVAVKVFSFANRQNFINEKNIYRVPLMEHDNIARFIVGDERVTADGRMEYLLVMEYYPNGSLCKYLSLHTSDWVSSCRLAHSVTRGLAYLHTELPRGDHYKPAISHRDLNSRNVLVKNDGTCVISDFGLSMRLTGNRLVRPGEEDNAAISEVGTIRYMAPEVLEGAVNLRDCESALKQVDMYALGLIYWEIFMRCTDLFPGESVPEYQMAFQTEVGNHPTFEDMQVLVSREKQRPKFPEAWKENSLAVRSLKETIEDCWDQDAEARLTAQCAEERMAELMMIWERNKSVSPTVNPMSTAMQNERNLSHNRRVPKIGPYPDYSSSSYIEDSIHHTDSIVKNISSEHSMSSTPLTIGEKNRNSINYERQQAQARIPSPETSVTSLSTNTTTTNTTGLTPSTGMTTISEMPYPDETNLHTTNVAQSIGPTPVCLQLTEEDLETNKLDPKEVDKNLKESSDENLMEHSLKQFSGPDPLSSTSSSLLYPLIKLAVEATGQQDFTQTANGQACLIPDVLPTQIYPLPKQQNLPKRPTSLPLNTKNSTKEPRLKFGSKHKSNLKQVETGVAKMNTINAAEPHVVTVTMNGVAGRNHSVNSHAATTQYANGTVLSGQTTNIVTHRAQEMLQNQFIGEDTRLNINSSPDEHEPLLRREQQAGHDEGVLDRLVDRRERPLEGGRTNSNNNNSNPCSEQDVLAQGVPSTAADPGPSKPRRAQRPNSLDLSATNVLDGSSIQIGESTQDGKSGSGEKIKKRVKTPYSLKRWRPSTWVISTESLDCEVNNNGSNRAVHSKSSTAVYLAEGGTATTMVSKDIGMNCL

[5] = target: 3-phosphoinositide-dependent protein kinase 1 (Homo sapiens) (UniProt O15530); test: Ratio of compound to staurosporine binding affinity to PDK1 in presence of DTT
[6] = target: MAP kinase-interacting serine/threonine-protein kinase 2 (Homo sapiens) (UniProt Q9HBH9); test: Binding affinity to human MKNK2 at 500 nM by cell-based competition binding assay relative to control in presence of DTT
[7] = target: Serine/threonine-protein kinase 32C (Homo sapiens) (UniProt Q86UX6); test: Binding affinity to human YANK3 at 500 nM by cell-based competition binding assay relative to control in presence of DTT
[8] = target: Serine/threonine-protein kinase pim-1 (Homo sapiens) (UniProt P11309); test: Ratio of compound to staurosporine binding affinity to human PIM1 in presence of DTT
[9] = system: Epidermal growth factor receptor (Homo sapiens), P00533 [L858R]; test: Binding affinity to human EGFR L858R mutant at 500 nM by cell-based competition binding assay relative to control in presence of DTT; summary of the method: as §1
[10] = target: Epidermal growth factor receptor (Homo sapiens) (UniProt P00533); test: Binding affinity to human EGFR at 200 nM by cell-based competition binding assay relative to control in presence of DTT; summary of the method: as §1
[11] = target: T2, Aurora kinase A (Homo sapiens) (UniProt O14965); test: Binding affinity to human aurora kinase A at 200 nM by cell-based competition binding assay relative to control in presence of DTT
T2 sequence (whole entry): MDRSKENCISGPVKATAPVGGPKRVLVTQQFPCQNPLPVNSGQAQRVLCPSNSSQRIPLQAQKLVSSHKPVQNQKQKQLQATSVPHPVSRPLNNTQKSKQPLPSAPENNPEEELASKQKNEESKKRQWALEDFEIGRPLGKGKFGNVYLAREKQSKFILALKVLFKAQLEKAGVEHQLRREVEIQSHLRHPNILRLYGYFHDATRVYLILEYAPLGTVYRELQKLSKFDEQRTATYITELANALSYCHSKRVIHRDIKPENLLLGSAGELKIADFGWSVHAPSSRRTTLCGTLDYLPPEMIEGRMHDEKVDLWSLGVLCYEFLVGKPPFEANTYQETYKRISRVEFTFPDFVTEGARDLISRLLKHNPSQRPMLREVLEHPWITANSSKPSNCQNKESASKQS

[12] = target: Serine/threonine-protein kinase 32C (Homo sapiens) (UniProt Q86UX6); test: Binding affinity to human YANK3 at 200 nM by cell-based competition binding assay relative to control in presence of DTT
[13] = target: Vascular endothelial growth factor receptor 2 (Homo sapiens) (UniProt P35968); test: Binding affinity to human VEGFR2 at 50 nM by cell-based competition binding assay relative to control in presence of DTT
[14] = target: Macrophage colony-stimulating factor 1 receptor (Homo sapiens) (UniProt P07333); test: Binding affinity to human CSF1R at 50 nM by cell-based competition binding assay relative to control in presence of DTT; summary of the method: as §1
[15] = target: Proto-oncogene tyrosine-protein kinase receptor Ret (Homo sapiens) (UniProt P07949); test: Binding affinity to human RET at 50 nM by cell-based competition binding assay relative to control in presence of DTT
Sequence of Proto-oncogene tyrosine-protein kinase receptor Ret (Homo sapiens) (P07949 whole entry): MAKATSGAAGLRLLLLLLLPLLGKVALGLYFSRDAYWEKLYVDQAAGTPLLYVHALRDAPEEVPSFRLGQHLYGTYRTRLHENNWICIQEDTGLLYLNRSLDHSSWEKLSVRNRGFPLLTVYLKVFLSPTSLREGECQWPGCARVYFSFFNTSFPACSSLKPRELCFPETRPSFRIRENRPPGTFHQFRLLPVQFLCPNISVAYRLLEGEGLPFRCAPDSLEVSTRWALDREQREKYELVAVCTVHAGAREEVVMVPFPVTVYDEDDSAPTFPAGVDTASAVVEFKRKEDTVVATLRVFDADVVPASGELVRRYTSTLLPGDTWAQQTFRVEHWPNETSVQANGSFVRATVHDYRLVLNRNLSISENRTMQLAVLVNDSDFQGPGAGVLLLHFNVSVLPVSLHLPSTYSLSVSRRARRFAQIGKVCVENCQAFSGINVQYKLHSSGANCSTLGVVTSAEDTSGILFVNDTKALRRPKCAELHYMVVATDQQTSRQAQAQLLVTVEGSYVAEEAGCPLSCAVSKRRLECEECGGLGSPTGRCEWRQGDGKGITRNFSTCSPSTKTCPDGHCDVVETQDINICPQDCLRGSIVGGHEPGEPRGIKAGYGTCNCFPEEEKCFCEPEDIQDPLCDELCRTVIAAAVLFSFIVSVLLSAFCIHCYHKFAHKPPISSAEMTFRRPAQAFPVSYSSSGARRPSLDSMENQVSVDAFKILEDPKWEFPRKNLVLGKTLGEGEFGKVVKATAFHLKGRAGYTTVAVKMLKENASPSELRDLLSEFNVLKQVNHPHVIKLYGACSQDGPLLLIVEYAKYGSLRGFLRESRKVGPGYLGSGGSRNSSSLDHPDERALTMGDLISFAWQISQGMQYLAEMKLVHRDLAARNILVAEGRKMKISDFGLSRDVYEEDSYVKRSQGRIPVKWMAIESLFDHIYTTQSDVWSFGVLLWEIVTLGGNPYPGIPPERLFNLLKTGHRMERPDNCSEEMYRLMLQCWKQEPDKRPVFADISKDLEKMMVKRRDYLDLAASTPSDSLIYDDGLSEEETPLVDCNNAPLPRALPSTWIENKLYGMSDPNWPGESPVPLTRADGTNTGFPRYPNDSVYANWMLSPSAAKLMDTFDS

Sequence of Serine/threonine-protein kinase 32C (Homo sapiens) (Q86UX6 whole entry): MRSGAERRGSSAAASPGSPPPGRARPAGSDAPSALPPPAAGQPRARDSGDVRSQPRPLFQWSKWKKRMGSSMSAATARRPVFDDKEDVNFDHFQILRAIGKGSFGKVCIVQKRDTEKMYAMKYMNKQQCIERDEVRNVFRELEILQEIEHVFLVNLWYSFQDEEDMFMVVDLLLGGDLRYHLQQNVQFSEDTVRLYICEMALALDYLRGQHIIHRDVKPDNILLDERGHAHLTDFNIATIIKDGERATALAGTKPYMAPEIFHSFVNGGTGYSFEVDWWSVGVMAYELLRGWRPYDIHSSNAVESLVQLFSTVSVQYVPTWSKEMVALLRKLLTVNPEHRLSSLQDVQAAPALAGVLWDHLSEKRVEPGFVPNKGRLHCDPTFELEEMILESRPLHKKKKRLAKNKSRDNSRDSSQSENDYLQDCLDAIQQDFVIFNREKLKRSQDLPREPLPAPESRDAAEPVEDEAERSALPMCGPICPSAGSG
Sequence of Receptor tyrosine-protein kinase erbB-2 (Homo sapiens) (P04626 whole entry): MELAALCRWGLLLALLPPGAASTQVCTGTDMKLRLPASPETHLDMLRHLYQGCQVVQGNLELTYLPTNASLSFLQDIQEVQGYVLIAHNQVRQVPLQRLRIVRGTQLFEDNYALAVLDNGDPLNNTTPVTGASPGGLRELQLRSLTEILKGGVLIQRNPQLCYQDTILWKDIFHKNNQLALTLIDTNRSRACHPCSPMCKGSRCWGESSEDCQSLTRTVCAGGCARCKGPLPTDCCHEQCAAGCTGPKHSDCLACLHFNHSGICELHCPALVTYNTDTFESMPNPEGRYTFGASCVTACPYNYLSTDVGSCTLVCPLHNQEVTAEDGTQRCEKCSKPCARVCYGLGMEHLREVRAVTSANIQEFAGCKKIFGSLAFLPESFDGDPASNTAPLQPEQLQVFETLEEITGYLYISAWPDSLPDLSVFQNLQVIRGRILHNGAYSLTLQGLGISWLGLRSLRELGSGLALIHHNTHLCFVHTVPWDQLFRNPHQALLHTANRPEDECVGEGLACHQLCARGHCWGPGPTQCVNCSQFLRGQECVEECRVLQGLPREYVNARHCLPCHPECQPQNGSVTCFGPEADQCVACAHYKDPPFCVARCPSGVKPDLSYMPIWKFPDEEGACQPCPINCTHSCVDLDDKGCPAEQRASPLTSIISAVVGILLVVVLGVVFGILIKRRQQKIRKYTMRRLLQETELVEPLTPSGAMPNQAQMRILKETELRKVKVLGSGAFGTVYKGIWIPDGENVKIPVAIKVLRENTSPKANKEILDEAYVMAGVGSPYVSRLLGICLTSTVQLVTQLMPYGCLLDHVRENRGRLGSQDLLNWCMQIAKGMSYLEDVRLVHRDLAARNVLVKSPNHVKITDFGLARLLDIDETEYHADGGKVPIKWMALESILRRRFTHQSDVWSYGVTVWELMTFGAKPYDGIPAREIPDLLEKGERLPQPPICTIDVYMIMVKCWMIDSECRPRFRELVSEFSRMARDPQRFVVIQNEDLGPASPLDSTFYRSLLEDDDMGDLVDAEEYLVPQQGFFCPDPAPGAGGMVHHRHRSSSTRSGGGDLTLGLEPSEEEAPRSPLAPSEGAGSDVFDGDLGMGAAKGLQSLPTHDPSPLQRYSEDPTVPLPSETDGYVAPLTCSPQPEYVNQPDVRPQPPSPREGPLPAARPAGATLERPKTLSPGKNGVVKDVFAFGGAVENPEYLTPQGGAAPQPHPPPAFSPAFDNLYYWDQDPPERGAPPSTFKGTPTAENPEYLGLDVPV
Sequence of Macrophage colony-stimulating factor 1 receptor (Homo sapiens) (P07333 whole entry): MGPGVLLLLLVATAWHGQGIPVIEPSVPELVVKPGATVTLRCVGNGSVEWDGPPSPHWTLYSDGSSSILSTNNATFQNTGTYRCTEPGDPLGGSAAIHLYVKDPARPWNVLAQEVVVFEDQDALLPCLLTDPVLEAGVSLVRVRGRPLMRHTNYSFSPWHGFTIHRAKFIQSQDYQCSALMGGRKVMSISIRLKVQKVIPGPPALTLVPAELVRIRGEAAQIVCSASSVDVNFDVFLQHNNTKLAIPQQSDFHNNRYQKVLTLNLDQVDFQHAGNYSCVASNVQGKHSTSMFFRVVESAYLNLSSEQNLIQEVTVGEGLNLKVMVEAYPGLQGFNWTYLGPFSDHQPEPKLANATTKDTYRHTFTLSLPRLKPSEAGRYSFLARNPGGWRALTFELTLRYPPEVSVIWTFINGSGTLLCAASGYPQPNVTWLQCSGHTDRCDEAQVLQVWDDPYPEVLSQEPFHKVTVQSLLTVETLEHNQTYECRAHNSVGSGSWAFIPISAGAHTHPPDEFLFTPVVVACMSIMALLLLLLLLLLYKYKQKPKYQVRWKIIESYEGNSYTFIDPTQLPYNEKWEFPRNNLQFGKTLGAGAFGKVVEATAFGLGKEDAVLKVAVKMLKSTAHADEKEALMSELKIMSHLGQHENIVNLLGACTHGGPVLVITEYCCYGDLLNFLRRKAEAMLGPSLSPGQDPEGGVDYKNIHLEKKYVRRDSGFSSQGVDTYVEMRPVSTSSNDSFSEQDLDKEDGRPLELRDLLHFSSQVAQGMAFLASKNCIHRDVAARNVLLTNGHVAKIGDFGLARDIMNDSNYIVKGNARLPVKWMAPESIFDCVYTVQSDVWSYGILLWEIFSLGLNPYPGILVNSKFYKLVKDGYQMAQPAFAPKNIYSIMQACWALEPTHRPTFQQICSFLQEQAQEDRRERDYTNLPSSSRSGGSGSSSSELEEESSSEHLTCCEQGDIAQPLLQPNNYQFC
Sequence of MAP kinase-interacting serine/threonine-protein kinase 2 (Homo sapiens) (Q9HBH9 whole entry, looked up): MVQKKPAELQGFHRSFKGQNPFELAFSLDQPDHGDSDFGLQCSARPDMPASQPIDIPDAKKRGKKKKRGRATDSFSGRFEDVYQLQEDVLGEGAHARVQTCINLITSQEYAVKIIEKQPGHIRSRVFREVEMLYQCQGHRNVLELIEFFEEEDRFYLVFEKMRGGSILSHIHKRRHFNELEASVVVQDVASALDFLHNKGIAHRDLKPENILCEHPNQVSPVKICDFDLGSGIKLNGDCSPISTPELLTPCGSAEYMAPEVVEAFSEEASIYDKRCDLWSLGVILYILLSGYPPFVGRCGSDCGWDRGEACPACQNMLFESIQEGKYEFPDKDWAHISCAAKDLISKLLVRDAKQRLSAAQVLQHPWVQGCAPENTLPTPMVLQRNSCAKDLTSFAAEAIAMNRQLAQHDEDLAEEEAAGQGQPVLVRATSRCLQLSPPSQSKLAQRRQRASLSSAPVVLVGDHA
Sequence of Mitogen-activated protein kinase 9 (Homo sapiens) (P45984 whole entry, looked up): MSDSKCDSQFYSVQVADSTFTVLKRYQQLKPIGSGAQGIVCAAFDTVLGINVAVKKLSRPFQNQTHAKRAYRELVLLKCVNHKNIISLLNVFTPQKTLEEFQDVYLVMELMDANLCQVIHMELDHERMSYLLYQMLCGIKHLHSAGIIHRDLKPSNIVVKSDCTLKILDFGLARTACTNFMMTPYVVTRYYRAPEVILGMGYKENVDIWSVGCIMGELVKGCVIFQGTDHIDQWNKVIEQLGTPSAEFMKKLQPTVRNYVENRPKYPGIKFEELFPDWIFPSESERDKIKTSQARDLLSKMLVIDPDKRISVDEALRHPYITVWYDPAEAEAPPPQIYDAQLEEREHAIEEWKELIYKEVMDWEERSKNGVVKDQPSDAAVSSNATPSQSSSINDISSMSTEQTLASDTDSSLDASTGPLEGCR
Sequence of Serine/threonine-protein kinase pim-1 (Homo sapiens) (P11309 whole entry, looked up): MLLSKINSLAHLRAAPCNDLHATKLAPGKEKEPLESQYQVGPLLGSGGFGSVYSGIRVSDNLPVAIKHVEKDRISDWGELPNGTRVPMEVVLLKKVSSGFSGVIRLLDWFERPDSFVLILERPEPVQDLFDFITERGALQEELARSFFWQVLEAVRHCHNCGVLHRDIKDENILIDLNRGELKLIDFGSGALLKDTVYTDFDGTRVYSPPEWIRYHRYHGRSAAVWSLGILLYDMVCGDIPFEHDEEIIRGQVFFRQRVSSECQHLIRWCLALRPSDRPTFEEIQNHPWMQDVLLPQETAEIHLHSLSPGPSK

Activity [1]: 87%
Activity [2]: 95%
Activity [3]: 92%
Activity [4]: 100%
Selectivity ratio [5]: 52
Activity [6]: 39%
Activity [7]: 100%
Selectivity ratio [8]: 31
Activity [9]: 53%
SMILES: CO[C@@H]1[C@H](N(C)C(=O)CCC(=O)NCCC(=O)NCCC(=O)NCCC(N)=O)C[C@H]2O[C@]1(C)n1c3ccccc3c3c4c(c5c6ccccc6n2c5c31)C(=O)NC4

Activity [10]: 96%
Activity [11]: 19%
Activity [12]: 100%
SMILES: CO[C@@H]1[C@H](N(C)C(=O)CCC(=O)NCCC(=O)NCCC(=O)NCCC(=O)NCCC(=O)NCCC(=O)NCCC(=O)NCCC(=O)N[C@H]2CSSC[C@@H](C(=O)NCC(N)=O)NC(=O)CNC(=O)[C@H](Cc3ccccc3)NC(=O)[C@H](C(C)C)NC(=O)[C@H](CCCNC(=N)N)NC(=O)[C@H](Cc3ccccc3)NC(=O)[C@H](C(C)C)NC2=O)C[C@H]2O[C@]1(C)n1c3ccccc3c3c4c(c5c6ccccc6n2c5c31)C(=O)NC4 ({Staurosporine-Suc-βAla-βAla-βAla-βAla-βAla-βAla-βAla}-CVFRVFGCG-NH2; disulfide 1-8)

Activity [13]: 91%
Activity [14]: 83%
Activity [15]: 94%
SMILES: CO[C@@H]1[C@H](N(C)C(=O)CCC(=O)NCCC(=O)NCCC(=O)NCCC(=O)NCCC(=O)NCCC(=O)NCCC(=O)NCCC(=O)N[C@H]2CNC(=O)C[C@@H](C(N)=O)NC(=O)CNC(=O)[C@H](Cc3ccccc3)NC(=O)[C@H](C(C)C)NC(=O)[C@H](CCCNC(=N)N)NC(=O)[C@H](Cc3ccccc3)NC(=O)[C@H](C(C)C)NC2=O)C[C@H]2O[C@]1(C)n1c3ccccc3c3c4c(c5c6ccccc6n2c5c31)C(=O)NC4 ({Staurosporine-Suc-βAla-βAla-βAla-βAla-βAla-βAla-βAla}-[Dap]VFRVFGD-NH2; lactam 1-8)
